Bioassay records from PubChem BioAssay.
Compounds with a hit are over-represented: about 1.8% of the library has one in this group of screens.
Cneo AK release: Cryptococcus neoformans lysis via adenylate kinase release | C. neoformans lysis, adenylate kinase release luminescence, 4 h; normalised: neutral wells 0, clomiphene wells 100 | lysis activity, % at 15 µM | hit rate 0.2% among 360,000;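 active means mean lysis activity across replicates of at least 80%, whatever share of replicates individually reach that level; inactive means mean lysis activity below 80%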
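Material: C. neoformans cells; Schedule: 4 h static compound exposure, 37 °C, read 1 h post-reagent; Measured by: adenylate kinase release luminescence; Read-out: signal increase indicating cell lysis; Controls: Clomiphene as positive lysis control.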
Mot1-301 SUMO: blocks SUMOylation pathway, rescuing yeast Mot1-301 growth. S. cerevisiae Mot1-301 growth rescue, ATP luminescence, 38.5C; percent above DMSO median, 100 means doubled. growth rescue, % at 18.8 µM. hit rate 1% among 320,000. AID 2716;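 active means every valid replicate shows activation above 250% relative to neutral control wells; inactive means the rest, any valid replicate at or below 250%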;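 further: OY570 slx delta 5 strain wells were the positive control but not used for scaling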
Efflux pump inh: inhibitors of Candida antifungal efflux pumps expressed in yeast; AID 485275; inhibition, % at 10 µM; S. cerevisiae Candida pump triplex, Nile Red efflux; hit rate 0.44% among 330,000;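 active means plate passing quality check with inhibition over a set limit, or well fluorescence over plate mean plus 4 SD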;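 further: Nile Red retained in pooled yeast measured as flow cytometry median fluorescence; 0% = buffer negative control and 100% = Enniatin B positive control; higher means more Nile Red kept so more efflux inhibition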
C2C12 statin: protects C2C12 myotubes from simvastatin toxicity; ATP luminescence, 48 h; scaled: DMSO 0, geranylgeraniol control 100; rescue of ATP level, % at 7.49 µM; hit rate 0.78% among 330,000; AID 602340;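 active means mean ATP rescue above about 67%, or every replicate alone reaching that limit, limit read from the data, passing the limit was not always enough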;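 further: myotubes were challenged with 10 µM simvastatin during compound exposure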
Mot1 SUMO dose: SUMO pathway inhibitors in yeast Mot1-301 growth | shares compounds with Mot1-301 SUMO | S. cerevisiae Mot1-301 galactose growth, ATP luminescence, 24 h; -100 = growth of slx-deleted rescue strain | growth activity, percent, % at 42 µM | 2,300 tested, under 10 active;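 active means Signal drops as the depositor expects, and the fitted half-maximal dose is no more than ten times the top valid tested dose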;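 further: more negative values mean stronger growth rescue toward the control strain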
Yeast cmpd fluor: flagged as fluorescent in efflux inhibitor counter-screen; shares compounds with Efflux pump inh; S. cerevisiae AD/pABC3, compound fluorescence, flow cytometry; fluorescence ratio to DMSO, % at 10 µM; hit rate 4% among 1,700; AID 588517;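 active means fluorescence ratio to DMSO above its plate's cutoff, the plate mean ratio plus 5 SD, cut at about 210% in these data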;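 further: unstained yeast with no Nile Red so the signal is compound autofluorescence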
Mdr1 pump inh: blocks the Candida albicans Mdr1 efflux pump in yeast; shares compounds with Efflux pump inh; S. cerevisiae AD/CaMDR1, Nile Red efflux, flow cytometry; inhibition, % at 10 µM; hit rate 1% among 1,700; AID 588518; in the data active means inhibition above about 26%;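 further: 0% = DMSO vehicle and 100% = reference inhibitor; higher means more Nile Red retained so more efflux inhibition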
CaCdr2 efflux inh: Candida Cdr2 efflux pump inhibition; hit rate 4% among 1,700; Nile Red retention ratio vs DMSO, % at 10 µM; S. cerevisiae AD/CaCDR2, Nile Red retention, flow cytometry; shares compounds with Efflux pump inh; in the data active means Nile Red retention ratio vs DMSO above about 190%;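 further: higher ratio means more blocking of Cdr2 efflux of the dye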
Cdr1 pump inh: Candida Cdr1 efflux pump inhibition. hit rate 1% among 1,700. inhibition, % at 10 µM. shares compounds with Efflux pump inh. S. cerevisiae AD/CaCDR1, Nile Red efflux, flow cytometry;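 active means inhibition above the screen-wide mean plus twice its standard deviation, cut at about 32% in these data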
Numbers without * were called inactive; · = no result given; + = active, no number.

SMILES	Cneo AK release	Mot1-301 SUMO	Efflux pump inh	C2C12 statin	Mot1 SUMO dose	others
CC1=CC(=O)OC2CC3OC4C[C@@H](C)C5OC6CC7O[C@]8(C)C/C=C\C9OC%10CC%11OC(CC(C)CO)CC(O)[C@]%11(C)OC%10CC9OC8C[C@]7(C)O[C@]6(C)CCC5OC4C[C@]3(C)OC12 (some centres not stated)	0	13	1.4*	6	·	Yeast cmpd fluor=105;Mdr1 pump inh=0;CaCdr2 efflux inh=106;Cdr1 pump inh=1
COC(=O)C1=C(c2cccc(C#N)c2)C[C@@H]2CC[C@H]1N2C(=O)NCC1CC1	5	-1	2.5*	-8	·	Yeast cmpd fluor=100;Mdr1 pump inh=0;CaCdr2 efflux inh=104;Cdr1 pump inh=0
COC(=O)C1=C(c2ccc(OC)c(OC)c2)C[C@@H]2CC[C@H]1N2C(=O)NCCOc1ccc(OC)cc1	0	-8	0	121*	·
CC1CCC(NCC(O)c2ccccc2)CC1 (configuration not stated)	11	-14	8.2*	13	·	Yeast cmpd fluor=108;Mdr1 pump inh=0;CaCdr2 efflux inh=100;Cdr1 pump inh=0
Cc1ccc(-c2cc(-c3ccccc3)cc(-c3ccccc3)[n+]2-c2ccccc2)cc1	-19	7	0	-273	·
CC1(C)C2([N+](=O)[O-])CN3CC1([N+](=O)[O-])CN(C2)C3c1cccnc1 (configuration not stated)	·	24	0	0	·
CCOC(=O)C1(c2ccccc2)CCN(CCC(=O)Nc2ccc(F)cc2)CC1	2	10	0	-4	·
O=C1Nc2ccccc2/C1=C/c1cnc[nH]1	·	-13	0	199*	·
CCCC#Cc1ccc([C@@H]2[C@@H](CO)N3CCCCN(C(=O)Cc4ccccn4)C[C@H]23)cc1	-1	·	·	·	·
COc1ccc(C(C)=O)cc1Cc1c(O)[nH]c(=S)[nH]c1=O	1	-6	0	103*	·
COc1ccc(C2=NCC(=O)N(CC(=O)NCc3ccco3)c3sc4c(c32)CCCC4)cc1	1	100	0.8*	27	·	Yeast cmpd fluor=113;Mdr1 pump inh=0;CaCdr2 efflux inh=100;Cdr1 pump inh=0
Cc1noc(C)c1C(=O)N1CCC2(CC1)OCCO2	·	-14	1	-7	·
Cc1ccc(C2SCC(=O)Nc3c2c(=O)[nH]n3C2CCOC(C)(C)C2)cc1 (configuration not stated)	4	3	0	2	·
O=c1[nH]c(=O)n(CCC2=CCCCC2)c(O)c1/C=N/Nc1cccc2ccccc12	·	9	0	·	·
OCCN1C2CCC1CC(O)(c1ccc(F)cc1)C2 (configuration not stated)	0	-11	0	·	·
COC(=O)C[C@@H]1CC[C@@H]2NC[C@H](O)COC[C@H]2O1	1	·	·	4	·
COc1ccc(-n2c(O)c(C(C)=NCc3ccco3)c(=O)[nH]c2=O)cc1	2	-2	0	4	·
O=C(N/N=C1/CN2CCC1CC2)c1cc2ccccc2cc1O	-3	-3	0	-4	·
COC(=O)[C@H]1[C@H](CO)[C@H]2Cn3c(ccc(-c4ccccc4F)c3=O)[C@@H]1N2Cc1cccnc1	0	·	·	20	·
COc1ccc(CCNC2CCCCC2)cc1	·	·	0	·	·
CCOc1c(P(=S)(N(C)C)N(C)C)c(C)nn1-c1ccccc1	·	891*	0	·	0
C/C(=N\N1CCCCC1)c1c(O)[nH]c(=O)[nH]c1=O	·	-36	16*	·	·	Yeast cmpd fluor=111;Mdr1 pump inh=0;CaCdr2 efflux inh=103;Cdr1 pump inh=0
CCOC(C(=O)OCCCN(CC)CC)(c1ccccc1)c1ccccc1	3	510*	0	·	-1
CC(C)CN1Cc2cc(-c3ccccc3)ccc2-n2nncc2C1	1	·	·	13	·
CCN(CC)P(=S)(c1c(C)nc2ccccn12)c1c(C)nc2ccccn12	1	-21	0	-12	·
SMILES	Cneo AK release	Mot1-301 SUMO	Efflux pump inh	C2C12 statin	Mot1 SUMO dose	others
COc1ccc(C2SCC(=O)Nc3c2c(=O)[nH]n3C2CCCCC2)cc1 (configuration not stated)	-3	824*	0	2	0
C[C@H]1C[C@@H](C)C(=O)[C@@H]([C@H](O)CC2CC(=O)NC(=O)C2)C1	13	430*	0	171*	·
Cc1cc(/C=C2\C(=O)NC(=O)N(c3ccccc3F)C2=O)c(C)n1-c1cc(C(=O)O)cc(C(=O)O)c1	-2	737*	0	-2	0
Cc1ccc(-c2cc(-c3ccc(C)cc3)[n+](-c3ccccc3)c(-c3ccc(C)cc3)c2)cc1	-8	172	34*	-197	·	Yeast cmpd fluor=105;Mdr1 pump inh=20;CaCdr2 efflux inh=+;Cdr1 pump inh=15
Nc1ccc2ccc3cccc[n+]3c2c1	3	-26	3.8*	-16	·	Yeast cmpd fluor=272*;Mdr1 pump inh=4;CaCdr2 efflux inh=185*;Cdr1 pump inh=3
COC(=O)[C@@H]1C[C@H]1[C@@H](NP(=O)(c1ccccc1)c1ccccc1)c1ccccc1	-2	60	0	-8	·
CCC(C)n1c(O)c(/C=N/Nc2ccccc2)c(=O)[nH]c1=S (configuration not stated)	·	355*	0	·	·
COC(=O)C1=C(c2ccc(OC)c(OC)c2)C[C@@H]2CC[C@H]1N2C(=O)NCCO	-1	-11	0	-5	·
COC(=O)c1c(C)n(Cc2ccc3c(c2)OCO3)c2ccc(O)cc12	-1	696*	0	21	0
COc1ccc(CCNCc2ccccc2F)cc1	0	-26	0	5	·
CC(C)C(=O)Nc1ccc(N2CCN(C)CC2)c(F)c1	·	423*	0	·	·
CCOC(=O)C1(c2ccccc2)CCN(CCC(=O)Nc2ccccc2OC)CC1	0	378*	0	1	1
O=C(Nc1ccc(Br)cc1)N1C[C@H]2C[C@@H](C1)c1cccc(=O)n1C2	1	0	0	-6	·
COc1ccc(NC(=O)CN(C)C(=O)CSC(c2ccccc2)c2ccccc2)cc1	-2	4	0	8	·
CCOC(=O)c1c(C)n(Cc2ccc3c(c2)OCO3)c2ccc(O)cc12	3	5	0	27	·
COc1ccc2c(c1)[C@@]13CCC=C[C@H]1[C@@H](C2)NCC3	0	455*	0	-10	0
COc1ccc2c(c1)/C(=C/c1cnc[nH]1)C(=O)N2	16	-23	0.8*	34	·	Yeast cmpd fluor=106;Mdr1 pump inh=0;CaCdr2 efflux inh=93;Cdr1 pump inh=0
CCOC(=O)c1c(C)n(COCCO)c2ccc(O)cc12	2	-23	7.5*	4	·	Yeast cmpd fluor=92;Mdr1 pump inh=0;CaCdr2 efflux inh=91;Cdr1 pump inh=0
